For eleven compounds, IC50 results are on record in ChEMBL document CHEMBL1149895, “Steroids and flavonoids from Physalis alkekengi var. franchetii and their inhibitory effects on nitric oxide production” (J Nat Prod, 2008).

In general, IC50 refers to the concentration at which inhibition is half-maximal.

This assay concerns RAW264.7. The assay can be described thus: Inhibition of LPS-induced nitric oxide production in mouse RAW264.7 cells assessed as nitrite formation. It is filed as functional, cell-based. In short, it runs like this: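 RAW 264.7 cells in RPMI 1640 with 10% heat-inactivated FBS, penicillin and streptomycin, seeded at 1 × 10^5 cells/well and allowed to adhere 2 h at 37 °C in 5% CO2. LPS 1 µg/mL with or without compound (DMSO 0.2% v/v final) for 24 h. Supernatant nitrite read by Griess reagent against a 0–100 µM sodium nitrite line. Inhibition taken relative to LPS-only and untreated wells. Triplicate, mean ± SD of three independent experiments.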
Turning to `C[C@]12CCC(=O)C=C1CC[C@@H]1[C@@H]2[C@@H](O)C[C@@]2(C)[C@H]1CC[C@]2(O)C(=O)CO` [HYDROCORTISONE], the IC50 was found to be 64.3 µM.
To `C[C@]12C(=O)C[C@H](O)C=C1C=C[C@@H]1[C@@H]2CC[C@]2(O)C(=O)O[C@@]3(C)[C@H]4C[C@]5(C)[C@@H](CO[C@@]16O[C@@]32[C@H]5C6=O)C(=O)O4` [ISOPHYSALIN G] belongs 64 µM; to `O=c1cc(-c2ccc(O)c(O)c2)oc2cc(O)cc(O)c12` [LUTEOLIN], 7.39 µM.
To `COc1cc(O)c2c(=O)c(O)c(-c3ccc(OC)c(O)c3)oc2c1` [OMBUINE] belongs 2.23 µM.
With `C=C1C(=O)O[C@@H]2C[C@@]1(C)[C@@H]1C(=O)[C@]3(O)O[C@]14[C@@]2(C)OC(=O)[C@@]4(O)CC[C@H]1[C@H]3[C@H](O)C=C2CC=CC(=O)[C@@]21C` [PHYSALIN A] the figure was 2.57 µM; with `C[C@]12C(=O)C=CCC1=CC[C@@H]1[C@@H]2CC[C@]2(O)C(=O)O[C@@]3(C)[C@H]4C[C@]5(C)[C@@H](CO[C@@]16O[C@@]32[C@H]5C6=O)C(=O)O4` [PHYSALIN B], 0.84 µM; with `C[C@@]12C[C@H]3OC(=O)[C@@H]1CO[C@]14O[C@]5([C@H]2C1=O)[C@@](O)(CC[C@H]1[C@H]4C[C@H]2O[C@]24CC=CC(=O)[C@]14C)C(=O)O[C@@]35C` [PHYSALIN F], 0.33 µM.
`CO[C@H]1C=C2C=C[C@@H]3[C@H](CC[C@]4(O)C(=O)O[C@@]5(C)[C@H]6C[C@](C)([C@H](C)C(=O)O6)[C@H]6[C@@]3(O)C(=O)O[C@@]654)[C@@]2(C)C(=O)C1` [PHYSALIN I]: the concentration for half-maximal inhibition (IC50) came out at 84 µM.
With `C[C@@H]1C(=O)O[C@@H]2C[C@@]1(C)[C@@H]1C(=O)[C@]3(O)O[C@]14[C@@]2(C)OC(=O)[C@@]4(O)CC[C@H]1[C@H]3[C@H](O)C=C2CC=CC(=O)[C@@]21C` [PHYSALIN O] the figure was 17.1 µM; with `C[C@]12C(=O)C[C@@H](O)CC1=CC[C@@H]1[C@@H]2CC[C@]2(O)C(=O)O[C@@]3(C)[C@H]4C[C@]5(C)[C@@H](CO[C@@]16O[C@@]32[C@H]5C6=O)C(=O)O4` [PHYSALIN Y], 79.2 µM.
To `C[C@]12C(=O)C[C@@H](O)C=C1C=C[C@@H]1[C@@H]2CC[C@]2(O)C(=O)O[C@@]3(C)[C@H]4C[C@]5(C)[C@@H](CO[C@@]16O[C@@]32[C@H]5C6=O)C(=O)O4` [PHYSALIN Z] belongs 75.7 µM.
